Hits are enriched below; roughly 2.7% of the tested compounds scored in any of these assays.
Rpn11 inh = Rpn11 (human) deubiquitinase inhibition. human 26S proteasome, Ub4-pepOG fluorescence polarization; 20S core pre-blocked with epoxomicin. inhibition, % at 20 µM. 0.59% of 360,000 active. AID 588493;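 active = inhibition at 20 µM, scaled to each plate's controls, above about 33%, limit read from the data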
NadD inh = NadD (S. aureus) enzyme inhibition. purified NadD enzyme, colorimetric absorbance read-out. inhibition, % at 20 µM. 0.78% of 360,000 active; in the data active = inhibition above about 26%
HNF4A DNA FP = change in binding of human HNF4 alpha to DNA. P41235. HNF4a-FITC DNA binding, fluorescence polarization, 1 h. activity change, % at 10 µM. 0.3% of 360,000 active. AID 1224865; in the data active = activity change above about 30%, passing the limit was not always enough
CSN inh = CSN deneddylation inhibition. Q92905. Purified CSN, SCF-Nedd8-OG deneddylation, fluorescence polarization. inhibition, % at 12.5 µM. 0.38% of 360,000 active;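 active = pattern-corrected inhibition above about 35%, with an unprinted fluorescence ratio check between 0.5 and 1.5, limit read from the data, passing the limit was not always enough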
Target sequence (Q92905 whole entry, looked up, one chain of several): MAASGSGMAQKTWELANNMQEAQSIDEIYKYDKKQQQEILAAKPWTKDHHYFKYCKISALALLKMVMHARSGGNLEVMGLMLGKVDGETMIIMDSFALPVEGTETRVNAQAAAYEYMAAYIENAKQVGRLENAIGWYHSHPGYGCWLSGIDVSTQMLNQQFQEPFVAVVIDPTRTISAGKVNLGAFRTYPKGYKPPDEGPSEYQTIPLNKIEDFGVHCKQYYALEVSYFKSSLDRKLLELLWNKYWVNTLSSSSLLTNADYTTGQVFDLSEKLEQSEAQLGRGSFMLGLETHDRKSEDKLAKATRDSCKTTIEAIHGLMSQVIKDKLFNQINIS
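Test system: Human Csn5 produced in HEK293T cells | Compound: 12.5 µM single point | Times: 90 min, room temperature | Signal: Fluorescence polarization readout | Read-out basis: % inhibition of substrate cleavage by Csn5 | Controls: no-enzyme wells high, enzyme-with-substrate wells low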
PP1 inh = counter-screen for PP5 inhibitors: inhibitors of human PP1-alpha | P62136 | purified PP1alpha, OMFP fluorescence | inhibition, % at 6.7 µM | 0.9% of 320,000 active | AID 2235;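 active = inhibition above the mean inhibition of all tested compounds plus 3 SD, computed separately for each screening campaign, cut at about 15% in these data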
Target sequence (P62136 whole entry, looked up): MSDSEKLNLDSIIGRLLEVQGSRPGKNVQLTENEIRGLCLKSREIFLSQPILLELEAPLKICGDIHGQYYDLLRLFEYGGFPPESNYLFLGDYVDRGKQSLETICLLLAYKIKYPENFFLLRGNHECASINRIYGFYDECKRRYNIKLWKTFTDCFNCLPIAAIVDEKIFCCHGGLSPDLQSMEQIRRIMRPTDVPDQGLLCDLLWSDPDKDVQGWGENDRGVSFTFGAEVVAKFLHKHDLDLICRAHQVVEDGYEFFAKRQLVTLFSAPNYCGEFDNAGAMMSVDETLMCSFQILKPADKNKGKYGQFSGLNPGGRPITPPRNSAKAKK
TPT1 inhibitor = C. albicans TPT1 enzyme inhibition | 0.81% of 300,000 active | inhibition, % at 5 µM | AID 1962 | recombinant caTPT1, FP RNA substrate dephosphorylation;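 active = inhibition above the mean of all tested compounds plus 3 SD, set per screening campaign, cut at about 24% in these data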
PP1 inh confirm = human PP1 phosphatase inhibition, confirmation. purified PP1alpha, OMFP substrate fluorescence. 52% of 1,900 active. shares compounds with PP1 inh. AID 2358. inhibition, % at 6.7 µM;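 active = mean PP1 inhibition above a set limit taken from the earlier primary screen, cut at about 15% in these data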
PP5 inh counter = counter-screen for PP1 inhibitors: human PP5 phosphatase inhibition. 4% of 1,900 active. AID 2360. inhibition, % at 6.7 µM. shares compounds with PP1 inh. purified PP5c, OMFP fluorescence;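 active = mean PP5 inhibition over triplicate wells above about 9.5% taken from the earlier PP1 screen, limit read from the data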
Hits are given with their value; n = inactive; x = not tested or not shown.

SMILES	Rpn11 inh	NadD inh	HNF4A DNA FP	CSN inh	PP1 inh	TPT1 inhibitor	PP1 inh confirm	PP5 inh counter
O=C(Nc1ccc(-c2nc3ncccc3o2)cc1)c1ccc(Br)o1	n	n	n	n	25	n	n	n
Cc1noc(NS(=O)(=O)c2ccc(NC(=O)Nc3ccc(Cl)c(Cl)c3)cc2)c1C	n	n	n	n	18	n	n	n
Cc1ccc(-c2nn(-c3ccccc3)cc2/C=C(\C#N)C(=O)NCc2ccccc2)cc1	n	n	n	n	n	n	x	x
COc1ccc([C@H]2Oc3cc(O)cc(O)c3C(=O)C2[C@@H]2C(=O)c3c(O)cc(O)cc3O[C@@H]2c2ccc(OC)cc2)cc1 (some centres undefined)	x	x	x	x	25	n	n	n
COc1ccc2[nH]c(C)cc(=O)c2c1	n	n	n	n	n	n	x	x
CN(c1ccccc1)S(=O)(=O)c1cccc(NC(=O)C2=NNC(=O)CC2)c1	n	n	n	n	x	x	x	x
O=C(O)c1cccc(-n2c(/C=C/c3ccccc3)nc3ccccc3c2=O)c1	n	n	n	n	n	n	x	x
CC1CC(=O)Nc2ccccc2N1S(=O)(=O)c1ccccc1 (centres undefined)	n	n	n	n	n	n	x	x
COc1ccccc1NC(=O)/C(N=Nc1ccc(C)c(S(=O)(=O)Nc2ccccc2Cl)c1)=C(\C)O	n	n	n	n	x	x	x	x
O=C(Nc1nnc(-c2ccccn2)o1)c1cccc(Cl)c1	n	n	n	n	24.6	n	n	n
Cc1ccc(F)cc1C(=O)N1CCCC(c2cc(C(=O)NCc3ccc(F)cc3)no2)C1 (centres undefined)	n	n	n	n	x	x	x	x
O=c1cc(-c2ccccc2)oc2cc(OCc3ccccc3)cc(O)c12	n	n	n	n	n	n	x	x
Cc1cc(O)c(/C=N/OCc2ccc(Cl)cc2Cl)c(=O)o1	n	n	n	n	n	n	x	x
CCc1ccc(C=C2SC(=S)N(CCCC(=O)Nc3ccc(C(=O)O)cc3)C2=O)cc1	n	n	n	n	x	x	x	x
CCCCC(CC)C(=O)Nc1cc(C(=O)NCc2ccc(C)cc2)ccc1N1CCC2(CC1)CC(c1cccc(Br)c1)=NO2 (centres undefined)	n	n	n	n	n	n	x	x
CNc1cc(CSC)nc(SCc2ccc(Cl)c(Cl)c2)n1	n	n	n	n	25.4	n	n	n
Cc1ccc(S(=O)(=O)c2ccc([N+](=O)[O-])o2)cc1	n	n	n	n	x	x	x	x
CCOC(=O)c1ccc(NS(=O)(=O)c2ccc(Cl)nc2)cc1	x	x	x	x	n	n	n	n
Cc1cc(OCC(=O)NCCc2c[nH]c3ccccc23)c2c(C)cc(=O)oc2c1	n	n	n	n	n	n	x	x
Cc1ccc(NC(=O)C2C3C=CC(O3)C2C(=O)O)cc1C (centres undefined)	n	n	n	n	n	n	x	x
CCCc1[nH]n(-c2nc3ccccc3s2)c(=O)c1C=NCCN1CCOCC1	n	n	n	n	19.6	n	n	n
CCN(c1ccccc1)S(=O)(=O)c1ccc(C(=O)Nc2nnc(CSC)o2)cc1	n	n	n	n	38.5	n	27.5	n
COc1cc(F)ccc1S(=O)(=O)N1CCN(c2ccccc2)CC1	n	n	n	n	n	n	n	n
Cc1noc(/C=C/N(C)C)c1S(=O)(=O)N1CCN(c2ccccc2)CC1	n	n	n	n	n	n	x	x
Cc1ccc(COc2ccc(/C=N/NC(=O)c3ccc(CN4CCOCC4)cc3)cc2)cc1	n	n	n	n	n	n	x	x
SMILES	Rpn11 inh	NadD inh	HNF4A DNA FP	CSN inh	PP1 inh	TPT1 inhibitor	PP1 inh confirm	PP5 inh counter
CCCCN(CC)S(=O)(=O)c1ccc(C(=O)Nc2nnc(COC)o2)cc1	n	n	n	n	19.1	n	n	n
CCN1CCN(C(=O)c2cc(COc3ccc(F)cc3F)on2)[C@@H](C)C1=O	n	n	n	n	n	n	x	x
COCc1nnc(NC(=O)c2ccc(S(=O)(=O)N(C)c3ccccc3)cc2)o1	n	n	n	n	22.0	n	n	n
N#Cc1cc(C(=O)c2cc(F)ccc2O)cn(Cc2ccccc2)c1=O	n	n	n	n	n	n	x	x
Cc1cc(C(=O)CSc2nncs2)c(C)n1Cc1ccco1	n	n	n	n	n	n	x	x
CCC(CO)Oc1cc(NC(=O)c2ccc(F)cc2)c2ncn(C(C)C)c2c1 (centres undefined)	n	n	n	n	n	x	x	x
Cn1c(=O)[nH]c2ncccc21	n	n	n	n	28	n	n	n
COc1ccc2[nH]c3c(C)c4ccncc4c(C)c3c2c1	n	36.5	n	n	35.0	n	16.5	n
CC(NS(=O)(=O)OCC(Cl)(Cl)Cl)c1ccc(C(C)(C)C)cc1 (centres undefined)	n	n	n	n	19	n	n	n
O=C1C(=O)N(Cc2ccco2)C(c2cccc(Cl)c2)/C1=C(\O)c1ccc2c(c1)OCCO2 (centres undefined)	n	n	n	n	19	n	n	n
CCC(=O)N1CCN(c2ccccc2NC(=O)c2ccc(-c3cccc([N+](=O)[O-])c3)o2)CC1	n	n	n	n	19.0	n	17.1	n
O=[N+]([O-])c1ccc(Nc2c3ccccc3nc3ccccc23)cc1	n	n	n	n	x	x	x	x
C#CCn1c(=NC(=O)CN2C(=O)CCC2=O)sc2cccc(OC)c21	n	n	n	n	n	n	x	x
CCCCN(C)S(=O)(=O)c1ccc(C(=O)Nc2nnc(-c3cccs3)o2)cc1	x	x	x	x	32.7	n	19.5	n
O=C(O)C1C2CCC(O2)C1C(=O)Nc1ccc(OC(F)F)cc1 (centres undefined)	n	n	n	n	68	n	n	26
Nc1c(S(=O)(=O)O)cc(NC(=O)c2ccccc2)c2c1C(=O)c1ccccc1C2=O	n	n	n	n	31	n	18	n
Cc1cccc2c1Sc1ccc(Cl)cc1CC2N1CCNCC1 (centres undefined)	x	x	x	x	19	n	n	n
N#C/C(=C\c1ccccc1)C(=O)NCc1ccc(F)cc1	n	n	n	n	n	n	x	x
CCCCn1c(SCC(=O)NCc2ccco2)nc2c(sc3ccccc32)c1=O	n	n	n	n	22	n	24	n
CCc1ccccc1NC(=O)CCS(=O)(=O)c1ccc(OC)cc1	n	n	n	n	37.1	n	n	n
O=C(Nc1nccs1)c1cc2c(s1)-c1ccccc1OC2	n	n	n	n	23	n	26	n
Cc1c(-c2ccc(Cl)cc2)oc(=O)c2c(N)n(-c3ccccc3)nc12	n	n	n	n	23.4	n	27.9	n

From PubChem
